From ChEMBL document CHEMBL1125570 (J Med Chem, 1992) come the findings set out here.

Assay [1] addresses T1, Serotonin 2 (5-HT2) receptor (Rattus norvegicus) (UniProt P30994+P08909+P14842). Nature of the assay: Selectivity ratio for 5-HT1C compared to 5-HT2 receptors. The assay is classed as protein assay. The gist of the method:
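Ratio of 5-HT1C Ki over 5-HT2 Ki. Both come from rat frontal cortex competition assays run in triplicate for 15 min at 37 °C. The 5-HT1C assay used 1 nM [3H]mesulergine with 100 nM spiperone present. […] Ki values were derived from IC50 by Cheng–Prusoff.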

Assay [2] deals with Serotonin 2 (5-HT2) receptor (Rattus norvegicus, UniProt P14842). Nature of the assay: Binding affinity against 5-hydroxytryptamine 2 receptor in rat using [3H]ketanserin as radioligand. The gist of the method: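 Male Sprague-Dawley rat (200–250 g) frontal cortex membranes in 50 mM Tris·HCl/0.5 mM EDTA/10 mM MgCl2, pH 7.4, plus 0.1% ascorbate and 10⁻⁵ M pargyline. Nonspecific binding defined by 1.0 μM cinanserin. Run in triplicate, 15 min at 37 °C, then filtration. Ki = IC50/(1 + D*/KD*).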

Assay [3] concerns the target T2, 5-hydroxytryptamine receptor 2C (Rattus norvegicus, UniProt P08909).
T2 sequence (P08909 whole entry): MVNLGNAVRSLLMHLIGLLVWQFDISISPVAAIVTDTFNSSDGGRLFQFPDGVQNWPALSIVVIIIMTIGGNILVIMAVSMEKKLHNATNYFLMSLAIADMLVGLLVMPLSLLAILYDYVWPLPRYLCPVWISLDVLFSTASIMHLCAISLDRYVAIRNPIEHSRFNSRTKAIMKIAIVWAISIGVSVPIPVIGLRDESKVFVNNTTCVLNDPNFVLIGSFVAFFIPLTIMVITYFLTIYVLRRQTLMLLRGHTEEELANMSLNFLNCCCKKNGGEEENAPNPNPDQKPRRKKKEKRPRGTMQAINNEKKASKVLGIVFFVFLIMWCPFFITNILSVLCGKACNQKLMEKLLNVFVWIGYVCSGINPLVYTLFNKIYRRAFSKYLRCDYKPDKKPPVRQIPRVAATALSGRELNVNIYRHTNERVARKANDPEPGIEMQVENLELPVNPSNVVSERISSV
Nature of the assay: Binding affinity against 5-hydroxytryptamine 1C receptor in rat using [3H]mesulergine as radioligand. The procedure, abridged:
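Rat frontal cortex homogenate (male Sprague-Dawley, 200–250 g), washed in 50 mM Tris·HCl, 0.5 mM EDTA, 10 mM MgCl2, pH 7.4, with 0.1% ascorbate and 10⁻⁵ M pargyline. 10 mg wet tissue, 1 nM [3H]mesulergine, 100 nM spiperone to block 5-HT2 sites, nonspecific binding with 1.0 μM mianserin. Incubated 15 min at 37 °C, triplicates, filtration. Ki from IC50 via Cheng–Prusoff.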

The target of assay [4] is T3, Serotonin 2 (5-HT2) receptor (Rattus norvegicus, UniProt P30994+P08909+P14842). The assay can be described thus: Inhibitory activity against 5-hydroxytryptamine 2 receptor. The assay is classed as protein assay. The procedure, abridged:
(§1)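 Male Sprague-Dawley rat (200–250 g) frontal cortex membranes in 50 mM Tris·HCl/0.5 mM EDTA/10 mM MgCl2, pH 7.4, plus 0.1% ascorbate and 10⁻⁵ M pargyline. […] Nonspecific binding defined by 1.0 μM cinanserin. Run in triplicate, 15 min at 37 °C, then filtration. Ki = IC50/(1 + D*/KD*).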

The target of assay [5] is T1, Serotonin 2 (5-HT2) receptor (Rattus norvegicus). Nature of the assay: Selectivity for 5-HT1C and 5-HT2 receptors, ratio of Ki. The assay is classed as protein assay. The procedure, abridged: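 Both come from rat frontal cortex competition assays run in triplicate for 15 min at 37 °C. The 5-HT1C assay used 1 nM [3H]mesulergine with 100 nM spiperone present. Ki values were derived from IC50 by Cheng–Prusoff.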

The target in assay [6] is T3, Serotonin 2 (5-HT2) receptor. The assay can be described thus: Binding affinity against 5-Hydroxy tryptamine 2 (5-hydroxytryptamine 2)receptor. Format: protein assay.
For assay [7], the target named is T2, 5-hydroxytryptamine receptor 2C. Nature of the assay: Binding affinity against 5-hydroxytryptamine 1C receptor.
Assay [8] has as its target T3, Serotonin 2 (5-HT2) receptor. The assay can be described thus: Inhibitory constant against 5-hydroxytryptamine 2 receptor. Format: protein assay. The procedure, abridged: as §1

T1 sequence (P14842 whole entry, looked up, one chain of several): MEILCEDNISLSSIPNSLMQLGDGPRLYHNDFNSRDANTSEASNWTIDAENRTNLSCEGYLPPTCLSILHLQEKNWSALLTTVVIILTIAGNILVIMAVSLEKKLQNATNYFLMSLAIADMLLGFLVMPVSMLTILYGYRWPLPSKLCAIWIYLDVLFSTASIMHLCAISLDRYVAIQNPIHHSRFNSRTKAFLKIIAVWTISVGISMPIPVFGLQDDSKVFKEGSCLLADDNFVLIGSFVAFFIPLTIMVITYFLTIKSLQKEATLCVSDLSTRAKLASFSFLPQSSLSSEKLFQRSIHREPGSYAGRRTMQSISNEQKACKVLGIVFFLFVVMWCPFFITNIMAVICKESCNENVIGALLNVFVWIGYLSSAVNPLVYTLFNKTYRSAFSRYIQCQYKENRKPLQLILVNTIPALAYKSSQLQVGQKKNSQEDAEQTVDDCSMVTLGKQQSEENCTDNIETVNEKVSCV
T1 sequence (P30994 whole entry, looked up, one chain of several): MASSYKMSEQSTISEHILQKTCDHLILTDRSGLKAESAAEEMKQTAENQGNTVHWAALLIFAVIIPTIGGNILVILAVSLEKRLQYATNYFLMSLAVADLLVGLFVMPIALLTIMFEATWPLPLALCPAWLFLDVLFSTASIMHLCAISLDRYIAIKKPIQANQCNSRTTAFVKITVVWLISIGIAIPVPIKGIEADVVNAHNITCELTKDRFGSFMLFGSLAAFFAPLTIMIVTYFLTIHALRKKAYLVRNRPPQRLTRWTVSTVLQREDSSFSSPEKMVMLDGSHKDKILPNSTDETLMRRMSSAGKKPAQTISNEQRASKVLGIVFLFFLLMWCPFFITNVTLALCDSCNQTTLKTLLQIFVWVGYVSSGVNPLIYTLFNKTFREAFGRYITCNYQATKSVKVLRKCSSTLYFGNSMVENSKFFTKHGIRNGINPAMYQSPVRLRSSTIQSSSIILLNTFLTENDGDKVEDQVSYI

Broadly, the Ki is a measure of affinity in units of concentration, obtained from inhibition or displacement. Regarding `O=C(O)C(=O)O.O=c1[nH]c2ccccc2c(=O)n1CCN1CCC(C(O)c2ccccc2)CC1` (configuration not stated), the Ratio in assay [1] was greater than 15. Further, the Ki in assay [2] is 655 nM; in assay [3], greater than 10000 nM.

Turning to `O=C(O)C(=O)O.O=C(c1ccc(F)cc1)C1CCN(Cc2ccccc2)CC1`, in assay [1], the Ratio was determined as 120. Moreover, the Ki in assay [2] stood at 25 nM; in assay [3] it was 3000 nM.

For the molecule `O=C(O)C(=O)O.O=c1[nH]c2ccccc2c(=O)n1CCN1CCC(Cc2ccc(F)cc2)CC1`, the Ratio in assay [1] worked out at 17. Also, the Ki in assay [2] is 12 nM; in assay [3], 200 nM.

As for `CN1CCC(C(=O)c2ccc(F)cc2)CC1`, the Ratio in assay [1] worked out at 12. Further, the Ki turned out to be 125 nM in assay [2] and 1510 nM in assay [3].

On to `CN1CCN(C(=O)c2ccccc2)CC1`, for which the Ki in assay [2] and in assay [3] was greater than 10000 nM throughout.

In the case of `O=C(O)/C=C\C(=O)O.O=c1[nH]c2ccccc2c(=O)n1CCN1CCC(Cc2ccccc2)CC1`, in assay [1], the Ratio turned out to be 30. The Ki turned out to be 32 nM in assay [2] and 970 nM in assay [3].

On to `Cl.O=C(CCCN1CCC(C(=O)c2ccc(F)cc2)CC1)c1ccccc1`, for which the Ratio in assay [1] turned out to be 50. Also, the Ki amounted to 6.5 nM in assay [2] and 350 nM in assay [3].

As a reminder, the IC50 is the midpoint of a concentration-inhibition curve. Read a high IC50 as weaker potency. Molecule `OC(c1ccccc1)C1CCN(CCc2ccc(F)cc2)CC1` (configuration not stated) registered an IC50 in assay [4] of 0.9 nM.

As to `O=C(c1ccccc1)N1CCNCC1`, the Ki in assay [2] and in assay [3] was greater than 10000 nM throughout.

With `CN1CCN(C2CC(c3ccc(F)cc3)c3ccccc32)CC1` (single isomer, unassigned; (+)), the IC50 in assay [4] is reported as 4.9 nM.

For `O=C(NCCN1CCC(C(=O)c2ccc(F)cc2)CC1)Nc1ccccc1.O=C(O)C(=O)O`, in assay [1], the Ratio came to 50. For the same molecule, the Ki in assay [2] was 4.3 nM; in assay [3] it was 200 nM.

In the case of `O=C1NCCN1CCN1CCN(C2CC(c3ccc(F)cc3)c3ccccc32)CC1` (configuration not stated), in assay [4], the IC50 came out at 3.4 nM.

`CN(CCCc1ccccc1)CCn1c(=O)[nH]c2ccccc2c1=O.O=C(O)C(=O)O`: in assay [1], the Ratio stood at 2. The results for the Ki in assay [2] and in assay [3] were 640 nM and 1390 nM, respectively.

With `CN1CCN(Cc2ccc(F)cc2)CC1.Cl.Cl`, the Ki in assay [2] and in assay [3] was greater than 10000 nM throughout.

As for `O=C(O)C(=O)O.O=C(c1ccc(F)cc1)C1CCN(CCCCc2ccccc2)CC1`, the Ratio in assay [1] came out at 120. For the same molecule, the Ki in assay [2] worked out at 5.3 nM; in assay [3] it was 620 nM.

As to `CCN1CCC(C(O)c2ccc(F)cc2)CC1.O=C(O)/C=C\C(=O)O` (configuration not stated), the inhibition constant Ki in assay [2] and in assay [3] was greater than 10000 nM throughout.

Turning to `c1ccc(CN2CCNCC2)cc1`, the Ki in assay [2] and in assay [3] was greater than 10000 nM in each case.

In the case of `O=C(O)C(=O)O.O=C(c1ccc(F)cc1)C1CCN(CCCc2ccccc2)CC1`, in assay [1], the Ratio turned out to be 60. Also, the Ki in assay [2] is 16 nM; in assay [3], 940 nM.

In the case of `CN1CCC(Cc2ccccc2)CC1.Cl`, the Ki ratio in assay [5] is greater than 2. The Ki is 3870 nM in assay [6] and greater than 10000 nM in assay [7].

In the case of `CN(C)CCn1c(=O)[nH]c2ccccc2c1=O`, the Ki in assay [2] and in assay [3] was greater than 10000 nM in each case.

For `CN1CCN(C(=O)c2ccc(F)cc2)CC1`, the inhibition constant Ki in assay [2] and in assay [3] was greater than 10000 nM in each case.

Regarding `O=C(O)/C=C\C(=O)O.O=C(c1ccccc1)C1CCN(CCn2c(=O)[nH]c3ccccc3c2=O)CC1`, the Ratio in assay [1] is 115. Moreover, the figures for the Ki in assay [2] and in assay [3] were 6.5 nM and 760 nM, respectively.

On to `O=C(O)C(=O)O.O=C(c1ccc(F)cc1)C1CCN(CCCCCc2ccccc2)CC1`, for which, in assay [1], the Ratio was found to be 40. Besides, the Ki worked out at 10 nM in assay [2] and 420 nM in assay [3].

On to `O=C(O)/C=C\C(=O)O.O=c1[nH]c2ccccc2c(=O)n1CCNCCCCc1ccccc1`, for which the Ratio in assay [1] was greater than 50. In addition, the Ki in assay [2] was 180 nM; in assay [3], greater than 10000 nM.

With `c1ccc(CC2CCNCC2)cc1`, the inhibition constant (Ki) in assay [6] and in assay [7] was greater than 10000 nM in each case.

On to `Cl.NCCn1c(=O)[nH]c2ccccc2c1=O`, for which the Ki in assay [2] and in assay [3] was greater than 10000 nM throughout.

Consider `O=C(NCCN1CCC(C(=O)c2ccc(F)cc2)CC1)c1ccccc1.O=C(O)C(=O)O`, for which, in assay [1], the Ratio amounted to 100. In addition, the Ki in assay [2] is 16 nM; in assay [3], 1610 nM.

`O=C(c1ccc(F)cc1)C1CCN(CCn2c(=O)[nH]c3ccccc3c2=O)CC1` [KETANSERIN] came in with a Ki in assay [3] of 50 nM.

Regarding `O=C(c1ccccc1)C1CCNCC1`, in assay [1], the Ratio was greater than 3. The Ki in assay [2] is 3320 nM; in assay [3] it was greater than 10000 nM.

For the molecule `CCN1CCC(C(=O)c2ccc(F)cc2)CC1`, the Ratio in assay [1] amounted to 12. Besides, the inhibition constant (Ki) in assay [2] stood at 260 nM; in assay [3] it was 3160 nM.

As for `O=C(c1ccc(F)cc1)C1CCNCC1`, the Ratio in assay [1] is 2. Also, the Ki in assay [2] worked out at 430 nM; in assay [3], 1100 nM.

In the case of `O=C(O)C(=O)O.O=C(c1ccc(F)cc1)C1CCN(CCc2ccccc2)CC1`, the Ratio in assay [1] was 15. Also, the Ki amounted to 8.5 nM in assay [2] and 145 nM in assay [3].

For the molecule `CN1CCN(CCn2c(=O)[nH]c3ccccc3c2=O)CC1.Cl.Cl`, the Ki in assay [2] and in assay [3] was greater than 10000 nM each time.

Turning to `Cl.O=c1[nH]c2ccccc2c(=O)n1CCN1CCCCC1`, the Ki in assay [2] and in assay [3] was greater than 10000 nM in each case.

Take `OC(c1ccccc1)C1CCN(CCc2ccccc2)CC1` (configuration not stated) [GLEMANSERIN]: the Ki in assay [8] came to 12.5 nM.

`O=C(O)/C=C\C(=O)O.O=c1[nH]c2ccccc2c(=O)n1CCNCCCc1ccccc1`: in assay [1], the Ratio was greater than 10. Besides, the Ki was 660 nM in assay [2] and greater than 10000 nM in assay [3].
